Measurements as given in ChEMBL document CHEMBL3272112, “Cycloalkanones. 8. Hypocholesterolemic activity of long-chain ketones related to pentadecanone” (J Med Chem, 1976).

Key:
Rattus norvegicus [1] = experiment: Hypocholesterolemic activity in Sprague-Dawley rat assessed as serum cholesterol level at 10 mg/kg/day, po administered via intubation measured on day 4 by Liebermann-Burchard method relative to control; format: functional
Procedure, shortened: (§1)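 Male Sprague-Dawley rats given compound homogenized in 1% CMC once daily at 11:00 a.m. by oral intubation needle (0.2 cc), doses calculated on weekly body weights; tail-vein blood drawn 24 h after last dose; nonhemolyzed serum (30 μ) assayed by modified Liebermann-Burchard method; N = 8; % of control, mean ± SD; Student's t test.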

Rattus norvegicus [2] = experiment: Hypocholesterolemic activity in Sprague-Dawley rat assessed as serum cholesterol level at 10 mg/kg/day, po administered via intubation measured on day 10 by Liebermann-Burchard method relative to control; format: functional; procedure, shortened: as §1
Rattus norvegicus [3] = experiment: Hypocholesterolemic activity in Sprague-Dawley rat assessed as serum cholesterol level at 10 mg/kg/day, po administered via intubation measured on day 16 by Liebermann-Burchard method relative to control; format: functional; procedure, shortened: as §1
Rattus norvegicus [4] = experiment: Toxicity in Sprague-Dawley rat assessed as increase in body weight at 10 mg/kg/day measured on day 10 (reference value: 160 +/- 13%); format: organism-based; conditions: in vivo
Rattus norvegicus [5] = experiment: Toxicity in Sprague-Dawley rat assessed as increase in body weight at 10 mg/kg/day measured on day 16 (reference value: 195 +/- 16%); format: organism-based; conditions: in vivo
Rattus norvegicus [6] = experiment: Uterotrophic activity in ovariectomized weaned Sprague-Dawley rat assessed as uterine weight at 10 mg/kg/day measured after 3 days (reference value: 100 +/- 15%); format: ADME, organism-based, Uterus; conditions: in vivo, 72 h
Procedure, shortened: (§2)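 Weaned rats were ovariectomized and left untreated for 3 days. They were then dosed for 3 days with 17-ethinylestradiol 10 µg/kg/day or test compound 10 mg/kg/day, with 1% CMC as the vehicle control. Rats were then killed and the uterus removed, trimmed and weighed. Results are % of control uterine weight, mean ± SD; N = 7; Student's t test.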

Rattus norvegicus [7] = experiment: Uterotrophic activity in ovariectomized weaned Sprague-Dawley rat assessed as uterine weight at 10 ug/kg/day measured after 3 days (reference value: 100 +/- 15%); format: ADME, organism-based, Uterus; conditions: in vivo, 0.01 mg/kg, 72 h; procedure, shortened: as §2

Compound	Activity (Rattus norvegicus [1]) [%]	Activity (Rattus norvegicus [2]) [%]	Activity (Rattus norvegicus [3]) [%]	Activity (Rattus norvegicus [4]) [%]	Activity (Rattus norvegicus [5]) [%]	Activity (Rattus norvegicus [6]) [%]	Activity (Rattus norvegicus [7]) [%]
CCCCCCCCCCCC(=O)CCCC	63	89	94	165	206	–	–
CCOC(=O)C(C)(C)Oc1ccc(Cl)cc1 [CLOFIBRATE]	100	98	106	–	–	–	–
CCCCCCCCCC(=O)CCCCCC	89	89	77	169	207	–	–
CCCCCCCCC(=O)CCCCCCC	102	97	72	167	209	–	–
CCCCCCCCCCC(=O)CCCCC	70	92	100	168	209	–	–
CCCCCCCCCCCCCCCC(C)=O	83	75	74	165	229	76	–
CCCCCCCCCCCCCC(C)=O	114	113	98	156	233	–	–
C#C[C@]1(O)CC[C@H]2[C@@H]3CCc4cc(O)ccc4[C@H]3CC[C@@]21C [ETHINYL ESTRADIOL]	–	–	–	–	–	–	372
CCCCCCCCCCCCCC(=O)CC	64	83	92	167	212	–	–
CCCCCCCCCCCCCCCCC(C)=O	79	86	73	175	242	–	–
CCCCCCCCCCCCC(=O)CCC	65	89	103	175	213	–	–
